Laboratory results from ChEMBL document CHEMBL3877298, “Discovery of benzimidazole derivatives as modulators of mitochondrial function: A potential treatment for Alzheimer's disease” (Eur J Med Chem, 2017).

Key:
[1] = molecular target: Translocator protein (Mus musculus) (UniProt P50637); experiment: Inhibition of TSPO in mouse HT22 cells assessed as inhibition of amyloid beta (1 to 42)-induced toxicity at 5 uM after 24 hrs by MTT assay relative to control; format: cell-based; details: HT-22
Method in brief: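 HT22 cells at 5000 per well were treated with compound (5 µM), with or without Aβ1-42 (5 µM), for 24 h at 37 °C. MTT was added for 2 h, then solubilising solution (10% Triton X-100 in isopropanol with 0.1 M HCl) for 2 h more. Absorbance read at 560 nm; % inhibition normalised to vehicle, and viability taken from compound-only wells.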

[2] = Cytotoxicity against mouse HT22 cells assessed as cell viability at 5 uM after 24 hrs by MTT assay relative to control; format: toxicity, HT-22; details: read-out: Activity
Method in brief: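 MTT was added for 2 h, then solubilising solution (10% Triton X-100 in isopropanol with 0.1 M HCl) for 2 h more. Absorbance read at 560 nm; % inhibition normalised to vehicle, and viability taken from compound-only wells.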

[3] = molecular target: Translocator protein (Mus musculus) (UniProt P50637); experiment: Inhibition of TSPO in mouse HT22 cells assessed as inhibition of amyloid beta (1 to 42)-induced ROS generation at 5 uM after 6 hrs by DCFDA staining based fluorescence assay relative to control; format: cell-based; details: HT-22
[4] = molecular target: Translocator protein (Mus musculus) (UniProt P50637); experiment: (§1) Inhibition of TSPO in mouse HT22 cells assessed as protection against amyloid beta (1 to 42)-induced mitochondrial membrane potential loss by measuring recovery of ATP production at 5 uM preincubated for 10 mins followed by amyloid beta (1 to 42) addition measured after 7 hrs by luciferase reporter gene assay relative to control; format: cell-based; parameters: scale not given: the % may be the effect or the level left; details: HT-22
Method in brief: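 HT22 cells at 7000 per well were given compound (5 µM) for 10 min at 37 °C, then Aβ1-42 (5 µM) or DMSO vehicle, and incubated 7 h. Cells were washed, lysed in 1% Triton X-100, and protein-equalised by BCA. ATP was measured by luciferin/luciferase luminescence and normalised to vehicle.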

[5] = molecular target: Translocator protein (Mus musculus) (UniProt P50637); experiment: as §1, with “mitochondrial membrane potential” for “ATP production”, “every 1 hr for 3” for “after 7”, “JC1 staining based fluorescence” for “luciferase reporter gene”; format: cell-based; parameters: scale not given: the % may be the effect or the level left; details: HT-22
Method in brief: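 HT22 cells at 30,000 per well were loaded with 7.5 µM JC-1 in phenol red-free Opti-MEM for 1 h 15 min at 37 °C, then washed. Cells were treated with compound (5 µM) and Aβ1-42 (5 µM); vehicle wells received DMSO. Green (485/535) and red (560/595) fluorescence were read hourly for 3 h. Recovery was normalised between Aβ-damaged (0%) and normal (100%) ratio.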

Sequence of Translocator protein (Mus musculus) (P50637 whole entry, looked up): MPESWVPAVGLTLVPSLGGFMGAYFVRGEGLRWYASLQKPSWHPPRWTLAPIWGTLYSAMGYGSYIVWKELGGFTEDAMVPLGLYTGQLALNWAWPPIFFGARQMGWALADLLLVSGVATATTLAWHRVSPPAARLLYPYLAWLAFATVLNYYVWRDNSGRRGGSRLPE

| Activity [5] | SMILES | other results |
| --- | --- | --- |
| 23% | CCCSCCNC(=O)c1ccc(Cn2c(SCc3ccccc3)nc3ncccc32)cc1 | – |
| 37% | O=C(c1ccc(CSc2nc3ncccc3n2Cc2ccc(F)cc2)cc1)N1CCCCC1 | – |
| 46% | O=C(NCCCc1cccs1)c1ccc(Cn2c(SCc3ccc(F)cc3)nc3ncccc32)cc1 | – |
| 61% | CCN1CCCC1CNC(=O)c1ccc(Cn2c(SCc3ccc(F)cc3)nc3ncccc32)cc1 (stereo unspecified) | – |
| 57% | CCCN(CCC)C(=O)Cn1c(SCc2ccc(F)cc2)nc2ccccc21 | Activity [4]: 20% |
| 76% | O=C(NCCCN1CCOCC1)c1ccc(Cn2c(Cc3c(Cl)cccc3Cl)nc3ccccc32)cc1 | viability at 24 h, 5 µM [2]: 98%; Activity [4]: 1% |
| 68% | Cc1ccc(C(C)C)cc1NC(=O)Cc1nc2ccccc2n1Cc1ccc(C(=O)NCCCN(C)C)cc1 | viability at 24 h, 5 µM [2]: 97%; Activity [4]: 14% |
| 80% | Cc1ccc(C(C)C)cc1NC(=O)Cc1nc2ccccc2n1Cc1ccc(C(=O)NCCCN2CCCCC2)cc1 | viability at 24 h, 5 µM [2]: 100%; Activity [4]: 23% |
| 15% | Cc1ccc(Cn2c(SCc3ccc(F)cc3)nc3ncccc32)cc1 | – |
| -7% | O=C(Cn1c(SCc2ccc(F)cc2)nc2ncccc21)Nc1ccc2c(c1)OCO2 | – |
| 86% | CN1CCN(CCCNC(=O)c2ccc(Cn3c(Cc4c(Cl)cccc4Cl)nc4ccccc43)cc2)CC1 | – |
| 38% | CCN(CC)CCCNC(=O)c1ccc(Cn2c(SCc3ccc(F)cc3)nc3ncccc32)cc1 | – |
| 52% | O=C(NCCCc1ccco1)c1ccc(Cn2c(SCc3ccc(F)cc3)nc3ncccc32)cc1 | – |
| 79% | O=C(NCCCN1CCCC1)c1ccc(Cn2c(Cc3c(Cl)cccc3Cl)nc3ccccc32)cc1 | inhibition [1]: 12%; viability at 24 h, 5 µM [2]: 100 to 101%; inhibition [3]: 15%; Activity [4]: 31% |
| 45% | O=C(NCCN1CCCCC1)c1ccc(Cn2c(SCc3ccc(F)cc3)nc3ncccc32)cc1 | – |
| 58% | CCCSCCCNC(=O)c1ccc(CSc2nc3ncccc3n2Cc2cccc(C)c2)cc1 | – |
| 47% | O=C(NCCN1CCOCC1)c1ccc(Cn2c(SCc3ccc(F)cc3)nc3ncccc32)cc1 | – |

Further lines, the molecule ahead of its results:

| SMILES | Activity [5] | other results |
| --- | --- | --- |
| COc1ccc(OC)c(Cc2nc3ccccc3n2CC(=O)Nc2cc(Cl)cc(Cl)c2)c1 | 68% | inhibition [1]: 12%; viability at 24 h, 5 µM [2]: 81 to 82%; inhibition [3]: 0%; Activity [4]: 94% |
| Cc1ccc(C(C)C)cc1NC(=O)Cn1c(Cc2ccccc2)nc2ccccc21 | 24% | – |
| CN1CCC(NC(=O)c2ccc(Cn3c(Cc4c(Cl)cccc4Cl)nc4ccccc43)cc2)CC1 | 81% | viability at 24 h, 5 µM [2]: 94%; Activity [4]: 8% |
| O=C(CCn1c(-c2ccc(Cl)cc2)nc2ccccc21)Nc1ccccc1F | 65% | – |
| COc1ccc(NC(=O)Cn2c(SCc3cc(C)ccc3C)nc3ccncc32)c(OC)c1OC | 43% | – |
| CCCN(CCC)C(=O)Cn1c(SCc2cccc(Cl)c2)nc2ccncc21 | 34% | – |
| Cc1cccc(C(C)(C)C)c1NC(=O)Cn1c(-c2cc(Cl)ccc2Cl)nc2ccccc21 | 41% | – |
| COc1ccc(OC)c(-c2nc3ccccc3n2CC(=O)Nc2cc(Oc3ccc(-c4ccccc4)cc3)ccc2F)c1 | 0% | – |
| Cc1c(Cl)cccc1NC(=O)Cn1c(SCc2ccccc2F)nc2ccncc21 | 30% | – |
| Cc1ccc(C(C)C)c(OC[C@H](O)Cn2c(Cc3ccccc3)nc3ccccc32)c1 | 53% | – |
| Cc1cccc(C(C)(C)C)c1NC(=O)Cn1c(-c2ccccc2)nc2ccccc21 | 65% | inhibition [1]: 16%; viability at 24 h, 5 µM [2]: 65 to 95%; inhibition [3]: 0%; Activity [4]: 55% |
| O=C(NCCN1CCCCC1)c1ccc(Cn2c(Cc3c(Cl)cccc3Cl)nc3ccccc32)cc1 | 89% | viability at 24 h, 5 µM [2]: 87%; Activity [4]: 4% |
| CC[C@@H](C(=O)Nc1ccccc1OC)n1c(SCc2ccc(C)cc2)nc2ccncc21 | 43% | – |
| COc1ccc(CC(=O)Cn2c(SCc3ccc(F)cc3)nc3ccncc32)c(OC)c1 | 34% | – |
| O=C(Cn1c(Cc2ccccc2)nc2ccccc21)Nc1cc(Oc2ccc(-c3ccccc3)cc2)ccc1F | 0% | – |
| COc1ccc(OC)c(-c2nc3ccccc3n2CC(=O)Nc2cc(C(C)C)ccc2C)c1 | 41% | – |
| O=C(Cn1c(-c2ccccc2)nc2ccccc21)Nc1cc(Cl)cc(Cl)c1 | 69% | – |

| SMILES | Activity [5] | other results |
| --- | --- | --- |
| Cc1ccc(C(C)C)cc1NC(=O)Cn1c(-c2ccccc2)nc2ccccc21 | 63% | viability at 24 h, 5 µM [2]: 67%; Activity [4]: 19% |
| CC(C)(C)c1cc(NC(=O)Cn2c(Cc3ccccc3)nc3ccccc32)cc(C(C)(C)C)c1 | 29% | – |
| CCN1CCCC1CNC(=O)c1ccc(Cn2c(CC(=O)Nc3cc(C(C)C)ccc3C)nc3ccccc32)cc1 (stereo unspecified) | 68% | – |
| COc1ccc(OC)c(Cc2nc3ccccc3n2CC(=O)Nc2cc(C(C)C)ccc2C)c1 | 81% | viability at 24 h, 5 µM [2]: 96%; Activity [4]: 0% |
| CC(C)(C)c1cc(NC(=O)Cn2c(-c3ccccc3)nc3ccccc32)cc(C(C)(C)C)c1 | 86% | viability at 24 h, 5 µM [2]: 71%; Activity [4]: 4% |
| O=C(Cn1c(-c2cc(Cl)ccc2Cl)nc2ccc(Cl)cc21)Nc1cc(Cl)cc(Cl)c1 | 18% | – |
| O=C(Cn1c(-c2cc(Cl)ccc2Cl)nc2ccccc21)Nc1cc(Cl)cc(Cl)c1 | 91% | viability at 24 h, 5 µM [2]: 107%; Activity [4]: 0% |
| COc1ccc(NC(=O)Cn2c(SCc3ccc(C)cc3)nc3ccncc32)c(OC)c1OC | 27% | – |
| O=C(Cn1c(-c2cc(Cl)ccc2Cl)nc2cc(Cl)ccc21)Nc1cc(Cl)cc(Cl)c1 | 77% | – |
| C=CCN(C(=O)Cn1c(SCc2ccc(F)cc2)nc2ccncc21)c1ccccc1 | -1% | – |
| Cc1cccc(C(C)(C)C)c1NC(=O)Cn1c(Cc2ccccc2)nc2ccccc21 | 38% | – |
| Cc1ccc(C(C)C)cc1NC(=O)Cn1c(-c2cc(Cl)ccc2Cl)nc2ccccc21 | 91% | viability at 24 h, 5 µM [2]: 93%; Activity [4]: 0% |
| Cc1ccc(C(C)C)cc1NC(=O)Cn1c(-c2cc(Cl)ccc2Cl)nc2cc(Cl)ccc21 | 60% | viability at 24 h, 5 µM [2]: 78%; Activity [4]: 3% |
| CC(C)(C)c1cc(NC(=O)Cn2c(Cc3ccc(Cl)c(Cl)c3)nc3ccccc32)cc(C(C)(C)C)c1 | 42% | – |
| CN(C)C(=O)c1ccc(Cn2c(Cc3c(Cl)cccc3Cl)nc3ccccc32)cc1 | 73% | – |
| CCC1CCCCN1C(=O)Cn1c(SCc2cccc(C(F)(F)F)c2)nc2ncccc21 (stereo unspecified) | 25% | – |
| Cc1ccc(C(C)C)cc1NC(=O)Cn1c(Cc2ccc(Cl)c(Cl)c2)nc2ccccc21 | 57% | – |
